Calb FLC: C. albicans growth inhibition with fluconazole, primary screen, CaCi-2 strain, Alamar Blue fluorescence. C. albicans CaCi-2 (fluconazole-resistant clinical isolate) + fluconazole, 48 h. growth inhibition, % (concentration not given with the values). 300,000 tested, 0.57% active;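 active = growth inhibition above about 58% in most replicates, limit read from the data, passing the limit was not always enough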;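 also: all wells also contain fluconazole at 8 µg/ml as a sub-toxic cotreatment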
Mdm2 MdmX PPI: inhibitors of human Mdm2-MdmX association, primary screen, cell-based, luminescence, split luciferase, SaOS-2, uHTS | Protein Mdm4 (Homo sapiens) + E3 ubiquitin-protein ligase Mdm2 (Homo sapiens), … | SaOS-2 split-luciferase Mdm2/MdmX complementation | inhibition, % at 8 µM | 330,000 tested, 3% active;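 active = inhibition of at least 50% at 8 µM in the primary screen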
CSC inhib: cancer stem cell viability inhibitors, primary screen, luminescence | cancer stem cell-like cells viability | inhibition, % at 7.5 µM | 300,000 tested, 1.1% active; in the data active = inhibition above about 75%; tested in HMLE shEcad cells
SKKanGAS inh: S. pyogenes SKKanGAS growth inhibitors in kanamycin, primary screen, streptokinase expression inhibitor project, SKKanGAS strain, BacTiter-Glo luminescence | AID 1662, 2009 | 6 h | inhibition, % at 7.5 µM | 300,000 tested, 1.3% active;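 active = mean replicate score, as percent of positive control median, at least 50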;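 also: strain carries kanamycin resistance gene driven by streptokinase promoter and grows in 40 µg/ml kanamycin; loss of luminescence reflects streptokinase promoter inhibition or plain growth inhibition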
T cruzi repl: inhibitors of intracellular T. cruzi growth, primary screen, luminescence, NIH3T3 host cells. T. cruzi beta-gal in NIH3T3, 90 h. inhibition, % (concentration not given with the values). 300,000 tested, 1.4% active. AID 1885, 2009;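 active = mean inhibition across valid replicates above about 55%, limit read from the data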;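 also: signal also drops with host cell toxicity which is not excluded here; higher percent means less beta-gal luminescence so fewer parasites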
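Read-out: Parasite load inhibition, % | Test system: Mouse NIH/3T3 fibroblasts infected with β-gal-expressing T. cruzi Tulahuen C4 | Amount: 5,000 cells/well | Medium: DMEM, 2% fetal bovine serum | Signal: GalScreen β-gal luminescence, detergent lysis, 60 min | Timing: 3 h attach, ≥90 h co-culture | Also added: Tulahuen C4 trypomastigotes, 5000/well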
Beta cell apopt: inhibitors of cytokine-induced beta cell apoptosis, primary screen, luminescence | 300,000 tested, 0.8% active | AID 435005, 2010 | INS-1E cytokine-induced death, ATP luminescence, 48 h; percent of positive-control rescue, neutral wells zero | protection from apoptosis, % (test concentration not listed);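 active = Every replicate reaches about 75%, or at least half do and their mean reaches it too, limit read from the data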;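 also: higher means more ATP so stronger rescue from cytokine killing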
Mdm2 MdmX conf: Mdm2-MdmX complex disruptors, retested hits, confirmation, luminescence, single concentration | shares compounds with Mdm2 MdmX PPI | Mdm2-MdmX binding, luminescent assay | inhibition, % at 8 µM | 10,000 tested, 55% active | AID 489028, 2010; in the data active = inhibition above about 40%
Full FLuc ctr: full-length luciferase signal inhibition, confirmation, counter-screen for Mdm2/MdmX interaction inhibitor project, cell-based, single concentration, SaOS-2 | shares compounds with Mdm2 MdmX PPI | SaOS-2 full-length luciferase counterscreen, luminescence | inhibition, % at 8 µM | 6,200 tested, 77% active | AID 504607, 2011;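 active = mean inhibition at 8 µM reaching about 37%, which flags the compound as non-specific, limit read from the data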;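 also: p53-null SaOS-2 cells with luciferase driven by a doxycycline-inducible promoter; compound on cells about two nights before reading with doxycycline added after day one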
Each line names hits and unclear results; the compound was inactive in the other large screens (follow-up assays come after a bar, where shown); ! = not active in a repeat. A selection: hits, their analogues and other compounds. The true share with any hit is near 5.7%.

CCC1CCCCN1CCCNC(=O)C1CCN(Cc2nc(-c3ccc(Cl)cc3)oc2C)CC1 (stereo not drawn)	Mdm2 MdmX PPI 98 | Mdm2 MdmX conf 96 | Full FLuc ctr 60
COc1ccc(C(=O)C(CN2CCOCC2)c2ccccc2)cc1 (stereo not drawn)	Mdm2 MdmX PPI 80 | Mdm2 MdmX conf 81 | Full FLuc ctr inactive
COc1ccc(NC(=O)c2ccco2)cc1NC(=O)COc1ccccc1[N+](=O)[O-]	Mdm2 MdmX PPI 78 | Mdm2 MdmX conf inactive
Nc1ccc2c(c1)Oc1ccccc1C=C2	CSC inhib 110
O=C(Nc1cccc2c1CCCC2)c1ccccc1Cl	none
CN1Cc2c(N3CCOCC3)nc3sc(C(=O)c4ccccc4)c(N)c3c2CC1(C)C	Mdm2 MdmX PPI 59 | Mdm2 MdmX conf inactive
CN(C)c1ccc(CNC(=O)C2CCN(S(=O)(=O)c3ccc4c(c3)oc(=O)n4C)CC2)cc1	none
Cc1ccc(C2=Nn3c(COc4ccc(Cl)cc4)nnc3SC2CC(=O)O)cc1 (stereo not drawn)	none
Cc1ccc(NC2=C/C(=N/S(=O)(=O)c3cccs3)c3ccccc3C2=O)cc1	Mdm2 MdmX PPI 53, CSC inhib active, SKKanGAS inh 89, Beta cell apopt 103 | Mdm2 MdmX conf 61 | Full FLuc ctr inactive
CCOC(=O)Cn1c(S(=O)(=O)Cc2cccc(F)c2)nc(-c2ccccc2)c1-c1ccccc1	Mdm2 MdmX PPI 81.2 | Mdm2 MdmX conf 56.3 | Full FLuc ctr 67.2
COc1c2c(cc3c1C(CC(O)Cc1ccccc1)N(C)CC3)OCO2 (stereo not drawn)	none
COc1ccccc1CNC(=O)COC(=O)CCN=C1NS(=O)(=O)c2ccccc21	none
Cc1ccccc1N(C(=O)c1snc(C(N)=O)c1N)C(C(=O)NCc1ccccc1)c1ccc(O)cc1 (stereo not drawn)	none
CCCC(=O)NC(c1ccc(OC)cc1)c1ccc2cccnc2c1O (stereo not drawn)	Calb FLC 102, Mdm2 MdmX PPI 82, CSC inhib 119, T cruzi repl 74, Beta cell apopt 97 | Mdm2 MdmX conf 78 | Full FLuc ctr 50
CCCCCc1cc(=O)oc2c(C(CCN3CCCC(C)C3)c3ccc4c(c3)OCO4)c(OC)cc(OC)c12 (stereo not drawn)	Mdm2 MdmX PPI 79, CSC inhib 108 | Mdm2 MdmX conf inactive | Full FLuc ctr 66
O=C(c1nc2ccccn2c1CNCCCn1nnc2ccccc21)N1CCOCC1	none
COc1cc(/C=C2\C(=N)N3N=C(N4CCOCC4)SC3=NC2=O)ccc1OC(=O)c1ccccc1	none
c1ccc(CNc2nc(-c3ccccn3)nc3ccccc23)cc1	Mdm2 MdmX PPI 78, SKKanGAS inh 93, Beta cell apopt 106 | Mdm2 MdmX conf 78 | Full FLuc ctr inactive
CC(C)C[C@@H]1NC(=O)[C@H](Cc2ccccc2)N(C)C(=O)[C@H](C)NC(=O)c2ccccc2NC(=O)[C@H](Cc2ccc(O)cc2)N(C)C1=O	Mdm2 MdmX PPI 75 (no result: Beta cell apopt) | Mdm2 MdmX conf 57 | Full FLuc ctr 71
CC(=O)Nc1ccc2c(c1)n(C)c(=O)n2C	Mdm2 MdmX PPI 66 | Mdm2 MdmX conf inactive
COc1ccc2c(c1)c(CC(=O)Nc1ccc(C)cc1)c(C)n2C(=O)c1ccc(Cl)cc1	T cruzi repl 56
COc1cccc(/C(O)=C/c2nc3ccc(C(=O)NCCc4cccc(C)c4)cc3[nH]c2=O)c1	Mdm2 MdmX PPI 65 | Mdm2 MdmX conf inactive
O=S(=O)(c1ccc(N2CCOCC2)nc1)N(Cc1ccccn1)Cc1ccccn1	none
CCc1ccc(/C=C2\SC(=S)N(CCCC(=O)Nc3ccccn3)C2=O)cc1	Mdm2 MdmX PPI 85, T cruzi repl 62 | Mdm2 MdmX conf 73 | Full FLuc ctr 53
O=C(Nc1ccc(OC(=O)c2ccco2)cc1)c1ccco1	none
O=C(Nc1ccc(-c2csc(Nc3cccc(C(F)(F)F)c3)n2)cc1)c1cc([N+](=O)[O-])cc(C(F)(F)F)c1	Mdm2 MdmX PPI 68, CSC inhib 88, SKKanGAS inh 53, Beta cell apopt 111 | Mdm2 MdmX conf inactive
CC(=O)c1nn(-c2cccc(Br)c2)cc1C(=O)c1ccc2ccccc2c1	Mdm2 MdmX PPI 63 (no result: CSC inhib) | Mdm2 MdmX conf inactive
O=C(NNc1cccc(Cl)n1)Nc1ccc(F)cc1	none
CCC(=O)NC(c1ccc(OC)cc1)c1c(O)ccc2ccccc12 (stereo not drawn)	Mdm2 MdmX PPI 63 | Mdm2 MdmX conf 62 | Full FLuc ctr 71
COc1cc(C(=O)Nc2nc(-c3cccs3)cs2)cc(OC)c1OC	Mdm2 MdmX PPI 76 (no result: CSC inhib, Beta cell apopt) | Mdm2 MdmX conf inactive
Cc1ccc(C)c(NC(=S)NCc2ccc3[nH]c4c(c3c2)CCCC4)c1	Mdm2 MdmX PPI 63.6 (no result: CSC inhib) | Mdm2 MdmX conf inactive
CC[n+]1ccc(/C=C/c2c[nH]c3ccccc23)cc1	Mdm2 MdmX PPI 56, T cruzi repl 70 | Mdm2 MdmX conf inactive
O=C(N/N=C/c1cc(Br)cc([N+](=O)[O-])c1O)c1ccc(NC(=O)c2ccc(F)cc2)cc1	Mdm2 MdmX PPI 56, SKKanGAS inh 59 | Mdm2 MdmX conf inactive | Full FLuc ctr 60
CCN(CCNC(=O)C1CCN(Cc2nc(-c3cccc(Cl)c3)oc2C)CC1)c1ccccc1	Mdm2 MdmX PPI 52, T cruzi repl inconclusive | Mdm2 MdmX conf 51 | Full FLuc ctr 61
Cc1ccccc1NC(=O)c1cccc(Cn2cc(Br)c([N+](=O)[O-])n2)c1	none
c1ccc(C2=Nn3c(nnc3-c3cccs3)SC2)cc1	none (no result: Beta cell apopt)
CCOc1cccc(-c2c(C(=O)N/N=C/c3ccc(Br)cc3)nnn2-c2nonc2N)c1	none (no result: Beta cell apopt)
CCN(CC(=O)Nc1c(F)cccc1F)C(=O)Cc1ccc2c(c1)CCC2	none
OCCCn1c(C2CCCN2c2nc(-c3ccc(F)cc3)cs2)nc2cc(Cl)c(N3CCCCC3)cc21 (stereo not drawn)	Mdm2 MdmX PPI 63 | Mdm2 MdmX conf inactive
Cc1nc2nc(N)nc(OCc3ccccc3)c2nc1C	none

Compound activity deposited in PubChem BioAssay by several laboratories.
